In ChEMBL document CHEMBL2016497, “Analogs of the RSK inhibitor SL0101: optimization of in vitro biological stability” (Bioorg Med Chem Lett, 2012):
Calls of active or inactive are those of the source. The calls are words filed in the database; no cut-off is given here.

Legend:
MCF7 [1] = experiment: Antiproliferative activity against human MCF7 cells after 48 hrs by CellTiter-GloTM assay; type: functional, cell-based; settings: MCF7, 48 h
[2] = target: Ribosomal protein S6 kinase alpha-3 (Homo sapiens, UniProt P51812); experiment: Inhibition of His-tagged RSK2 expressed in Sf9 cells using ERalpha-Ser167 RLASTND as substrate after 120 mins by chemiluminescence assay
Sequence of Ribosomal protein S6 kinase alpha-3 (P51812 whole entry): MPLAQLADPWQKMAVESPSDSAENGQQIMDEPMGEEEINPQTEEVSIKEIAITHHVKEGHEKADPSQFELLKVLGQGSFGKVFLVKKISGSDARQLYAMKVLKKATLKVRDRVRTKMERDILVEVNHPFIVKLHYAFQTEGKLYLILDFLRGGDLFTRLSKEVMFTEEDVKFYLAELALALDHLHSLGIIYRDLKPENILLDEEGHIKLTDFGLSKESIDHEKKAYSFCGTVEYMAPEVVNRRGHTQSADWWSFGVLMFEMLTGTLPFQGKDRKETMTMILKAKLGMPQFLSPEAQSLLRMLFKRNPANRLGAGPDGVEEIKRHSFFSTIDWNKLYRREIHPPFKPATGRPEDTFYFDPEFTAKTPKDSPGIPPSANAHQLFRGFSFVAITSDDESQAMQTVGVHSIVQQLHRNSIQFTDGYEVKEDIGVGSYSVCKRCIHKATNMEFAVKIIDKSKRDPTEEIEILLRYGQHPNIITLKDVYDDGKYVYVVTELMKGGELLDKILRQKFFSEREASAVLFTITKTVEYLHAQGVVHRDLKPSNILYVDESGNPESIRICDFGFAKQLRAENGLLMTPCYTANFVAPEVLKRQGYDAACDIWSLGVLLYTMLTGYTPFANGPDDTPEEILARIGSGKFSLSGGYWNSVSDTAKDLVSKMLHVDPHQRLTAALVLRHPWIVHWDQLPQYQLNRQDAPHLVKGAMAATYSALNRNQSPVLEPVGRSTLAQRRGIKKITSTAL

MCF7 [3] = experiment: Antiproliferative activity against human MCF7 cells at 100 uM after 48 hrs by CellTiter-GloTM assay; type: functional, cell-based
How it was run: (§1)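 Stability time course: MCF7 cells given inhibitor (100μM) at plating (time 0); percentage of growth measured at set time points versus vehicle. n=3 in quadruplicate.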

MCF7 [4] = experiment: Antiproliferative activity against human MCF7 cells at 100 uM after 144 hrs by CellTiter-GloTM assay; type: functional, cell-based; how it was run: as §1
MCF7 [5] = experiment: Antiproliferative activity against human MCF7 cells at 100 uM after 96 hrs by CellTiter-GloTM assay; type: functional, cell-based; how it was run: as §1
MCF7 [6] = experiment: Down regulation of cyclin D1 level in human MCF7 cells at 100 uM at 96 hrs by immunoblotting analysis relative to control; type: functional, cell-based
How it was run: (§2)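 MCF7 cells treated at 100 μM; at each time point cells were lysed and lysates immunoblotted for cyclin D1 versus control, each compound analyzed on a single membrane.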

MCF7 [7] = experiment: Down regulation of cyclin D1 level in human MCF7 cells at 100 uM at 48 hrs by immunoblotting analysis relative to control; type: functional, cell-based; how it was run: as §2
MCF7 [8] = experiment: Antiproliferative activity against human MCF7 cells at 50 uM after 48 hrs by CellTiter-GloTM assay; type: functional, cell-based
How it was run: (§3)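 MCF-10A and MCF7 cells exposed to inhibitor at 50 μM; growth compared with vehicle. n=3 in quadruplicate.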

MCF-10A = experiment: Antiproliferative activity against human MCF10A cells at 50 uM after 48 hrs by CellTiter-GloTM assay; type: cell-based; how it was run: as §3
[9] = Solubility of the compound; type: physicochemical

SMILES	IC50 (MCF7 [1])	Activity (MCF7 [3])	Activity (MCF7 [4])	Activity (MCF7 [5])	solubility [9]	also measured
CC(=O)CO[C@@H]1[C@@H](OCC(C)=O)[C@@H](O)[C@H](Oc2c(-c3ccc(O)cc3)oc3cc(O)cc(O)c3c2=O)O[C@H]1C	34.1 µM	inactive	inactive	inactive		IC50 [2]: 0.252 µM
CC(=O)O[C@@H]1[C@@H](OC(C)=O)[C@@H](O)[C@H](Oc2c(-c3ccc(O)cc3)oc3cc(O)cc(O)c3c2=O)O[C@H]1C	45.6 µM	Active	inactive	inactive		Activity (MCF7 [6]): inactive; Activity (MCF7 [7]): Active; Activity (MCF7 [8]): Active; Activity (MCF-10A): Non-toxic
C[C@@H]1O[C@@H](Oc2c(-c3ccc(O)cc3)oc3cc(O)cc(O)c3c2=O)[C@H](O)[C@H](OC(=O)N2CCCC2)[C@H]1OC(=O)N1CCCC1					Insoluble	
C[C@@H]1O[C@@H](Oc2c(-c3ccc(O)cc3)oc3cc(O)cc(O)c3c2=O)[C@H](O)[C@H](OC(=O)N(C)C)[C@H]1OC(=O)N(C)C					Insoluble	
C[C@@H]1O[C@@H](Oc2c(-c3ccc(O)cc3)oc3cc(O)cc(O)c3c2=O)[C@H](O)[C@H](OC(=O)N2CCOCC2)[C@H]1OC(=O)N1CCOCC1					soluble	
